Results: article PMC7113734 (Antiviral Research, 2016)
Where two headings read alike, the source gives them in different places.

How the values were obtained:
HIV-1 protease = HIV-1 protease (Human immunodeficiency virus type 1 group M subtype B, UniProt P04585); experiment: HIV-1 protease inhibition assay; format: biochemical
HIV-1IIIB [1] = experiment: Antiviral activity with added serum proteins in CEM-SS cells; format: cell-based
HIV-1IIIB [2] = experiment: Drug-resistant virus selection by serial dose escalation; format: cell-based; details: fourteen passages, CEM-SS cells
[3] = tested on: drug-resistant HIV-1 strains; experiment: Antiviral activity against drug-resistant HIV-1 strains in MT-4; format: cell-based; details: MT-4
[4] = tested on: IIIB strain of HIV-1 in CEM-SS cells; experiment: Combination drug interaction evaluation; format: cell-based
Outline: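 CEM-SS cells infected with HIV-1 IIIB; inhibition of cytopathic effect measured for the test compound in two-drug combinations with known anti-HIV agents. Efficacy and toxicity analysed by Prichard–Shipman MacSynergy II. Expected additive inhibition computed from each agent's single-agent dose–response; inhibition above expected at each concentration calculated at 95%, 99% and 99.9% confidence. −99 to −51 μM2% scored antagonistic; <−100 highly antagonistic.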

in vitro = details: human, CC50 (cytotoxic concentration), fresh human PBMCs
MT-4 cells = experiment: Toxicity to MT-4 cells; format: cell-based; details: all assays
hERG = hERG (Homo sapiens, UniProt Q12809); experiment: Standard hERG test for cardiotoxicity
Chain of hERG (Q12809 whole entry): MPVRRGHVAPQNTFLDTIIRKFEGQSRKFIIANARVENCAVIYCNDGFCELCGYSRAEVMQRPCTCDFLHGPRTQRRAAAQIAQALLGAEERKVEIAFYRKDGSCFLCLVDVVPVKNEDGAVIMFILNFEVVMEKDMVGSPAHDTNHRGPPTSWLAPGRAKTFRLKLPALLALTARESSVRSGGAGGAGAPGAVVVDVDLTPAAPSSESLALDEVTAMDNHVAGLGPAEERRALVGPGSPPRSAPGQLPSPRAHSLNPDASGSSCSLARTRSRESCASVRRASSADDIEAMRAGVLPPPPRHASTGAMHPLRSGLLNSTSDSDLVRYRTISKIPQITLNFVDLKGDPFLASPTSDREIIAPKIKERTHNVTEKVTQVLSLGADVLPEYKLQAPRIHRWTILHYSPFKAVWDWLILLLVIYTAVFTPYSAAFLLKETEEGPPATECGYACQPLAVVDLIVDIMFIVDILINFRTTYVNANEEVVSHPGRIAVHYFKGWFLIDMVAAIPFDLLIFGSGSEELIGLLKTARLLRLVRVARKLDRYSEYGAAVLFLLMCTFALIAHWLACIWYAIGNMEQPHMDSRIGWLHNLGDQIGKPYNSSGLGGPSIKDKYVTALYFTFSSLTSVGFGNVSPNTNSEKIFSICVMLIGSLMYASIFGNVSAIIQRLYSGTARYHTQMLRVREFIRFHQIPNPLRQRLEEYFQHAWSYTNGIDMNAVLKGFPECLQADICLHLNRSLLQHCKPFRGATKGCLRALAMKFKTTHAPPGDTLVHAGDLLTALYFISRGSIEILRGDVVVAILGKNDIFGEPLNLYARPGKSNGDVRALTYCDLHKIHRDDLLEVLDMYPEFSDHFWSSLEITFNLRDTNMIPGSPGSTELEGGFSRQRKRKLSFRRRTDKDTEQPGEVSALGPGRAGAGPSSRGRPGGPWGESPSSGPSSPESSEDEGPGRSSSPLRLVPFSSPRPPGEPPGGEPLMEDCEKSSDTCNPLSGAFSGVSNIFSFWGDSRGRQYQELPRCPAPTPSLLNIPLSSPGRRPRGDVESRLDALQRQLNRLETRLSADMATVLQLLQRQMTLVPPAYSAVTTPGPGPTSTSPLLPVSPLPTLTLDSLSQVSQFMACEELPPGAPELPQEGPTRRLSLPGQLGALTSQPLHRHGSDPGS

HIVIIIB = experiment: Cell-to-cell virus transmission assay in CEM-SS cells; format: cell-based, HIV-1
cytochrome P450 enzymes = experiment: Inhibition of cytochrome P450 enzymes; format: in vitro ADME
[5] = tested on: clinical HIV-1 subtype B virus 92US723; experiment: Antiviral activity with added serum proteins in fresh human PBMCs; format: cell-based; details: 50% human serum, AAGP or HSA vs medium only
wild type HIV-1 RT = wild type HIV-1 RT (Human immunodeficiency virus type 1 group M subtype B, UniProt P04585); experiment: Biochemical RT inhibition assay
HIV-1 integrase = HIV-1 integrase (Human immunodeficiency virus type 1 group M subtype B, UniProt P04585); experiment: HIV-1 integrase inhibition assay; format: biochemical
Pharmacokinetics in rats = format: in vivo; details: male, Sprague-Dawley, rat, plasma, po, 1000 mg/kg
Outline: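 Male Sprague-Dawley rats, n = 3 per route. Prodrug given as IV bolus (50 mg/kg, 12.5 mg/mL in 5% DMSO/50% PEG300 in saline) or PO (1000 mg/kg, […] in 2% CMC suspension). Blood sampled over 24 h into sodium fluoride plus citric acid, kept on wet ice <10 min, then centrifuged at 4 °C. Plasma stored at −80 °C; prodrug and active metabolite quantified by UPLC-MS/MS (prodrug LLOQ 0.10 ng/mL).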

[6] = tested on: HL2/3 cells expressing HIV-1 gp120 and gp41 fusing with HeLa-CD4-LTR-β-gal cells; experiment: Fusion inhibition assay; format: cell-based; details: Human immunodeficiency virus 1, HL2/3, read-out: Fusion inhibition EC50 ± SD
Outline: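 HeLa-CD4-LTR-β-Gal cells incubated with test compound for 1 h at 37°C/5% CO2, then co-cultured 48 h with HL2/3 cells. Cells lysed and β-galactosidase expression measured by chemiluminescent Gal-Screen.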

[7] = tested on: drug resistant clinical HIV isolates; experiment: Antiviral activity against drug-resistant HIV-1 in PBMCs; format: cell-based; details: Human immunodeficiency virus 1, PBMC
HIV strain 92US727 = experiment: Cell-to-cell virus transmission assay in fresh human PBMCs; format: cell-based, HIV-1
Outline: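 HIV-infected fresh human PBMCs treated 3 days with six concentrations of test compound. Passaged every 3 days for three passages at fixed compound concentration; 80% of culture volume replaced with fresh compound-containing medium and uninfected cells. Cell-free supernatants collected on sub-culture days for RT activity and extracellular p24 antigen. TCID50 per passage by endpoint dilution.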

[8] = tested on: HIV attachment to HeLa-CD4-LTR-β-gal cells; experiment: Attachment inhibition assay; format: cell-based, HIV-1; details: Human immunodeficiency virus 1, read-out: Attachment inhibition EC50 ± SD

NC(=O)CCNC(=O)c1ccccc1S [MDH-1-38, N-(3-amino-3-oxopropyl)-2-mercaptobenzamide]
EC50 (HIV-1 protease): > 100 µM | fold decrease in potency (HIV-1IIIB [1]; in the presence of 50% human AB serum): ~4.5 fold | fold decrease in potency (HIV-1IIIB [1]; in the presence of HSA (10 mg/mL)): 4.5 fold | selection of resistant virus (HIV-1IIIB [2]): did not result in resistance | EC50 ([3]; Human immunodeficiency virus 1, read-out: Mean EC50 ± SD, AZT- and NNRTI-resistant, RT 4xAZT/L100I): 3.59 ± 1.25 µM | EC50 ([3]; Human immunodeficiency virus 1, read-out: Mean EC50 ± SD, AZT- and NNRTI-resistant, RT 4xAZT/Y181C): 4.87 ± 0.22 µM | EC50 ([3]; Human immunodeficiency virus 1, read-out: Mean EC50 ± SD, AZT-resistant, RT 4xAZT (D67N/K70R/T215Y/K219Q)): 3.31 ± 2.2 µM | EC50 ([3]; Human immunodeficiency virus 1, read-out: Mean EC50 ± SD, Atazanavir-resistant, PR I50L): 0.82 ± 0.37 µM | EC50 ([3]; Human immunodeficiency virus 1, read-out: Mean EC50 ± SD, Didanosine-resistant, RT L74V): 3.93 ± 2.33 µM | EC50 ([3]; Human immunodeficiency virus 1, read-out: Mean EC50 ± SD, Enfuviritide-resistant, Env V38A/N126K): 7.09 ± 0.03 µM | EC50 ([3]; Human immunodeficiency virus 1, read-out: Mean EC50 ± SD, Indinavir-, Ritonavir-resistant, PR I84V): 2.54 ± 0.93 µM | EC50 ([3]; Human immunodeficiency virus 1, read-out: Mean EC50 ± SD, Indinavir-, Ritonavir-resistant, PR V82A): 10.3 ± 5.34 µM | EC50 ([3]; Human immunodeficiency virus 1, read-out: Mean EC50 ± SD, Indinavir-, Ritonavir-resistant, PR V82F/I84V): 4.1 ± 0.47 µM | EC50 ([3]; Human immunodeficiency virus 1, read-out: Mean EC50 ± SD, Lamivudine-resistant, RT M184V): 2.7 ± 1.52 µM | EC50 ([3]; Human immunodeficiency virus 1, read-out: Mean EC50 ± SD, NNRTI-resistant, RT K103N/Y181C): 8.03 ± 1.45 µM | EC50 ([3]; Human immunodeficiency virus 1, read-out: Mean EC50 ± SD, NNRTI-resistant, RT K103N): 3.97 ± 1.31 µM | EC50 ([3]; Human immunodeficiency virus 1, read-out: Mean EC50 ± SD, NNRTI-resistant, RT L100I): 1.22 ± 0.01 µM | EC50 ([3]; Human immunodeficiency virus 1, read-out: Mean EC50 ± SD, NNRTI-resistant, RT V106A): 2.74 ± 2.17 µM | EC50 ([3]; Human immunodeficiency virus 1, read-out: Mean EC50 ± SD, NNRTI-resistant, RT V108I): 3.84 ± 1.6 µM | EC50 ([3]; Human immunodeficiency virus 1, read-out: Mean EC50 ± SD, NNRTI-resistant, RT V179D): 3.57 ± 1.81 µM | EC50 ([3]; Human immunodeficiency virus 1, read-out: Mean EC50 ± SD, NNRTI-resistant, RT Y181C): 3.99 ± 1.59 µM | EC50 ([3]; Human immunodeficiency virus 1, read-out: Mean EC50 ± SD, NNRTI-resistant, RT Y188C): 3.37 ± 2.15 µM | EC50 ([3]; Human immunodeficiency virus 1, read-out: Mean EC50 ± SD, Raltegravir-resistant, IN Q148H/G140S): 3.39 ± 2.15 µM | EC50 ([3]; Human immunodeficiency virus 1, read-out: Mean EC50 ± SD, Saquinavir-resistant, PR G48V/L90M): 1 ± 0.34 µM | EC50 ([3]; Human immunodeficiency virus 1, read-out: Mean EC50 ± SD, Tenofovir-resistant, RT K65R): 4.29 ± 0.64 µM | mean synergy volume ([4]; in combination with amprenavir): 101 ± 61 μM^2% | mean synergy volume ([4]; in combination with dolutegravir): 95.7 ± 44.3 μM^2% | mean synergy volume ([4]; in combination with enfuviritide): 80.8 ± 32.9 μM^2% | mean synergy volume ([4]; in combination with lopinavir): 108 ± 64.5 μM^2% | mean synergy volume ([4]; in combination with nelfinavir): 498 ± 288 μM^2% | mean synergy volume ([4]; in combination with ritonavir): 282 ± 111 μM^2% | CC50 (in vitro): > 231 µM | non-toxic up to high test concentration (MT-4 cells): > 100 µM | hERG test for cardiotoxicity (hERG): negative | RT (HIVIIIB; Passage 1, 2 μM): 22 cpm | TCID50/mL (HIVIIIB; Passage 1, 2 μM): 0 TCID50/mL | p24 (HIVIIIB; Passage 1, 2 μM): 619 pg/mL | RT (HIVIIIB; Passage 2, 2 μM): 185 cpm | TCID50/mL (HIVIIIB; Passage 2, 2 μM): 2.46 × 10^5 TCID50/mL | p24 (HIVIIIB; Passage 2, 2 μM): 28,255 pg/mL | RT (HIVIIIB; Passage 3, 2 μM): 2820 cpm | TCID50/mL (HIVIIIB; Passage 3, 2 μM): 2.41 × 10^4 TCID50/mL | p24 (HIVIIIB; Passage 3, 2 μM): 394,996 pg/mL | inhibition of cytochrome P450 enzymes (cytochrome P450 enzymes): neither NS1040 nor MDH-1-38 had significant inhibitory activity | change in antiviral activity with serum protein additives [5]: no significant change in antiviral activity | EC50 (wild type HIV-1 RT): > 100 µM | EC50 (HIV-1 integrase): > 100 µM | bioavailability (Pharmacokinetics in rats): 64% | EC50 [6]: 83.3 ± 26.4 µM | EC50 ([7]; read-out: PBMC/HIV-1 EC50 ± SD, Multi-drug resistant AD. MDR): 10.6 ± 6.95 µM | EC50 ([7]; read-out: PBMC/HIV-1 EC50 ± SD, Multi-drug resistant MDR769): 3.5 ± 1.45 µM | EC50 ([7]; read-out: PBMC/HIV-1 EC50 ± SD, NNRTI-resistant A17R): 11.4 ± 8.47 µM | EC50 ([7]; read-out: PBMC/HIV-1 EC50 ± SD, NNRTI-resistant N119): 2.58 ± 2.52 µM | EC50 ([7]; read-out: PBMC/HIV-1 EC50 ± SD, PI-resistant 144-44): 9.78 ± 8.23 µM | EC50 ([7]; read-out: PBMC/HIV-1 EC50 ± SD, PI-resistant 1002-60): 2.04 ± 1.03 µM | EC50 ([7]; read-out: PBMC/HIV-1 EC50 ± SD, PI-resistant 1022-48): 0.98 ± 0.64 µM | EC50 ([7]; read-out: PBMC/HIV-1 EC50 ± SD, PI-resistant 1026-60): 2.67 ± 0.4 µM | EC50 ([7]; read-out: PBMC/HIV-1 EC50 ± SD, PI-resistant 1064-52): 3.06 ± 0.28 µM | EC50 ([7]; read-out: PBMC/HIV-1 EC50 ± SD, Wild Type 92US727): 3.32 ± 1.95 µM | RT (HIV strain 92US727; Passage 1, 3.25 μM): 216 cpm | TCID50/mL (HIV strain 92US727; Passage 1, 3.25 μM): 3.75 × 10^2 TCID50/mL | p24 (HIV strain 92US727; Passage 1, 3.25 μM): 816 pg/mL | RT (HIV strain 92US727; Passage 2, 3.25 μM): 730 cpm | TCID50/mL (HIV strain 92US727; Passage 2, 3.25 μM): 4.90 × 10^3 TCID50/mL | p24 (HIV strain 92US727; Passage 2, 3.25 μM): 2642 pg/mL | RT (HIV strain 92US727; Passage 3, 3.25 μM): 11,080 cpm | TCID50/mL (HIV strain 92US727; Passage 3, 3.25 μM): 2.17 × 10^4 TCID50/mL | p24 (HIV strain 92US727; Passage 3, 3.25 μM): 55,429 pg/mL | EC50 [8]: 44.4 ± 7.21 µM
